Laboratory results: ChEMBL document CHEMBL4680083, “Identification of Tricyclic Agonists of Sphingosine-1-phosphate Receptor 1 (S1P) Employing Ligand-Based Drug Design” (J Med Chem, 2016)
Activity calls are given as the source filed them. The rule behind the calls is not given here.

What was measured:
[1] = Plasma concentration in Lewis rat at 1 mg/kg, po measured at 24 hrs; format: ADME, organism-based; settings: Lewis, plasma
Method in brief: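 Lewis rats received a single oral 1.0 mg/kg dose as solution or suspension in PEG300. Blood was drawn retro-orbitally under isoflurane at 4 h and 24 h, within the blood lymphocyte reduction study. n = 3−4 per group, group mean reported.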

[2] = Ratio of plasma concentration in Lewis rat at 1 mg/kg, po measured at 4 hrs to plasma concentration in Lewis rat at 1 mg/kg, po measured at 24 hrs; format: ADME, organism-based; settings: in vivo
[3] = tested on: Rattus norvegicus; assay: Reduction in circulating lymphocytes count in Lewis rat blood administered orally measured at 4 to 24 hrs by hematology analyzer based analysis; format: functional, organism-based
Method in brief: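 Lewis rats were given an oral dose as a solution or suspension in PEG300, with controls receiving vehicle only. Blood was taken by retro-orbital bleeding under isoflurane at 4 and 24 h. Lymphocytes were counted on a hematology analyzer. Reduction is relative to the vehicle group, averaged over the animals in each group (n = 3−4).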

[4] = molecular target: T1, Sphingosine 1-phosphate receptor 1 (Homo sapiens, UniProt P21453); assay: Agonist activity at human S1P1 expressed in CHO cell membranes assessed as stimulation of [35S]-GTPgamma-S binding measured after 45 mins by liquid scintillation counting method relative to control; settings: Cell membrane, filed as agonist
T1 sequence (P21453 whole entry): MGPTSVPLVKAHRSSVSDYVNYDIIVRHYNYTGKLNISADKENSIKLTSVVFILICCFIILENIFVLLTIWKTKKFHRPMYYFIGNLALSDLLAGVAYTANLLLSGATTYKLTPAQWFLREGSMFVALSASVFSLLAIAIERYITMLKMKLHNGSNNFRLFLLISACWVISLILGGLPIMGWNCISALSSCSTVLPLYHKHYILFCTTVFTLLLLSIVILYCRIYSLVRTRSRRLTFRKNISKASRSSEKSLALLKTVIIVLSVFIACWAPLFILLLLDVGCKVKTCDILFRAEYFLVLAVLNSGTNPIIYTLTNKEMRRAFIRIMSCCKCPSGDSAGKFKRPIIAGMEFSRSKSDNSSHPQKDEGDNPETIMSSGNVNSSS
Method in brief: (§1)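 S1P1/CHO cell membranes at 3 μg protein/well with 3-fold compound dilutions. [35S]GTPγS 0.2 nM final, 45 min at room temperature. Filter-plate capture, water washes, scintillation counting. EC50 taken at 50% of each compound's own Ymax.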

[5] = molecular target: T1, Sphingosine 1-phosphate receptor 1; assay: Agonist activity at human S1P1 assessed as stimulation of cAMP accumulation relative to control; format: functional; settings: filed as agonist
[6] = molecular target: Sphingosine 1-phosphate receptor 1 (Rattus norvegicus, UniProt P48303); assay: Agonist activity at rat S1P1 expressed in CHO cell membranes assessed as stimulation of [35S]-GTPgamma-S binding measured after 45 mins by liquid scintillation counting method; parameters: species or system Cell membrane; method in brief: as §1
Chain of Sphingosine 1-phosphate receptor 1 (Rattus norvegicus, UniProt P48303) (P48303 whole entry): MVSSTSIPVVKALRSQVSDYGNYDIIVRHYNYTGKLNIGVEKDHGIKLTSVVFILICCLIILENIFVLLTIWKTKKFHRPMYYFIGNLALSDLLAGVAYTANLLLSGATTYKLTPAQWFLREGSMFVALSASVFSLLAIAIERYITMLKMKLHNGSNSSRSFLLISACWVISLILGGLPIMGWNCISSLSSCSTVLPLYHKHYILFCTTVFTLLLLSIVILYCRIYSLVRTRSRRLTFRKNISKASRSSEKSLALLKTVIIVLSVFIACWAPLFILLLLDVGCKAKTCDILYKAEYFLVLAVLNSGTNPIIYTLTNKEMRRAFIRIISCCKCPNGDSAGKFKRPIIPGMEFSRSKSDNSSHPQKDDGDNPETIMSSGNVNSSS

[7] = Protein binding in human assessed as bound fraction; format: ADME; settings: read-out: PB (converted)
[8] = Protein binding in dog assessed as bound fraction; format: ADME, Canis lupus familiaris; settings: read-out: PB (converted)
[9] = Protein binding in monkey assessed as bound fraction; format: ADME, Macaca mulatta; settings: rhesus monkey; read-out: PB (converted)
[10] = species: Homo sapiens; assay: Inhibition of calcium channel (unknown origin) at 10 uM by patch clamp technique relative to control
[11] = molecular target: T2, Cytochrome P450 2B6 (Homo sapiens, UniProt P20813); assay: Inhibition of CYP2B6 (unknown origin); format: ADME
T2 sequence (P20813 whole entry): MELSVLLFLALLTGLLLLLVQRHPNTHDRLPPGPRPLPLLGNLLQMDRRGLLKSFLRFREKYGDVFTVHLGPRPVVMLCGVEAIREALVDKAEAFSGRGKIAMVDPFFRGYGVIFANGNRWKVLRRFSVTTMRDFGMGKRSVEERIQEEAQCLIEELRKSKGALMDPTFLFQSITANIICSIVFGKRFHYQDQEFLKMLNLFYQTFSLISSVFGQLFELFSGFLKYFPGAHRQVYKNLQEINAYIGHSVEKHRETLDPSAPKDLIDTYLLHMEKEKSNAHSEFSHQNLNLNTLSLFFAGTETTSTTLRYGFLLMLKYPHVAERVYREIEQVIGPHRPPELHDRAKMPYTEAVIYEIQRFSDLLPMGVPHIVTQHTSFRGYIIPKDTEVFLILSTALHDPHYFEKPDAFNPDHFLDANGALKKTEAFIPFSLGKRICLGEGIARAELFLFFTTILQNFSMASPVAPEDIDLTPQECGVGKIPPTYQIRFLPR

[12] = molecular target: Cytochrome P450 3A4 (Homo sapiens, UniProt P08684); assay: Inhibition of CYP3A4 (unknown origin) using 7-benzyloxy resorufin as substrate; format: ADME
Chain of Cytochrome P450 3A4 (P08684 whole entry): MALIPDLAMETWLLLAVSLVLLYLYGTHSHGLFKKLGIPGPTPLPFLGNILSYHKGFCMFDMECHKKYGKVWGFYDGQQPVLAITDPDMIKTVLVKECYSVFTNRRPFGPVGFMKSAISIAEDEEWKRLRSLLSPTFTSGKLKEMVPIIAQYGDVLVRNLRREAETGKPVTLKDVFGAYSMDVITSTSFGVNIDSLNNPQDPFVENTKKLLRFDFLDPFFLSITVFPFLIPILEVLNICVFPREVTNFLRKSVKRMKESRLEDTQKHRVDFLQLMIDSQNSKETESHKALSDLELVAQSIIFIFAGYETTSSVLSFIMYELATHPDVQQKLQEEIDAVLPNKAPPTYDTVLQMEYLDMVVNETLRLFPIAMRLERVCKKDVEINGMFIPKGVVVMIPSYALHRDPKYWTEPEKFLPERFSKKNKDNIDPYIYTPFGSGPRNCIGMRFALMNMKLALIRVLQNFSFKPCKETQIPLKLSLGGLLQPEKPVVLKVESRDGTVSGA

[13] = Permeability of compound at pH 7.7 by PAMPA; format: ADME; settings: read-out: permeability
[14] = Permeability of compound at pH 5.5 by PAMPA; format: ADME; settings: read-out: permeability
[15] = Metabolic stability in dog assessed as half-life; format: ADME, Canis lupus familiaris
[16] = Metabolic stability in monkey assessed as half-life; format: ADME, Macaca mulatta; settings: rhesus monkey
[17] = Cmax in cynomolgus monkey at 0.5 mg/kg, po or 0.5 mg/kg, iv; format: ADME, organism-based, Macaca fascicularis; parameters: dose 0.5 mg/kg; settings: in vivo
[18] = Cmax in dog at 0.1 mg/kg, po or 0.1 mg/kg, iv; format: ADME, organism-based, Canis lupus familiaris; parameters: dose 0.1 mg/kg; settings: in vivo
[19] = AUC in rat at 1 mg/kg, po; format: ADME, organism-based; parameters: dose 1 mg/kg; settings: in vivo
[20] = AUC in dog at 0.1 mg/kg, po; format: ADME, organism-based, Canis lupus familiaris; parameters: dose 0.1 mg/kg; settings: in vivo
[21] = Half-life in cynomolgus monkey at 0.5 mg/kg, po or 0.5 mg/kg, iv; format: ADME, organism-based, Macaca fascicularis; settings: in vivo
[22] = Half-life in dog at 0.1 mg/kg, po or 0.1 mg/kg, iv; format: ADME, organism-based, Canis lupus familiaris; settings: in vivo
[23] = Clearance in cynomolgus monkey at 0.5 mg/kg, po or 0.5 mg/kg, iv; format: ADME, organism-based, Macaca fascicularis; settings: in vivo
[24] = Clearance in dog at 0.1 mg/kg, po or 0.1 mg/kg, iv; format: ADME, organism-based, Canis lupus familiaris; settings: in vivo
[25] = Volume of distribution at steady state in dog at 0.1 mg/kg, po or 0.1 mg/kg, iv; format: ADME, organism-based, Canis lupus familiaris; settings: in vivo, read-out: Vdss
[26] = Oral bioavailability in mouse at 5 mg/kg; format: ADME, organism-based; settings: in vivo
[27] = Oral bioavailability in cynomolgus monkey at 0.5 mg/kg; format: ADME, organism-based, Macaca fascicularis; settings: in vivo
[28] = tested on: Rattus norvegicus; assay: Antiarthritic activity in Lewis rat model of Complete Freund's adjuvant-induced arthritis at 0.03 mg/kg, po QD administered for 21 days after CFA injection and measured weekly three times upto day 21 by water displacement plethysmometry; format: functional, organism-based; settings: time 21.0 day
Method in brief: (§2)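 Male Lewis rats, 200−225 g, n = 8 per group. Immunized at the tail base with 100 μL of 10 mg/mL ground Mycobacterium butyricum in incomplete Freund's adjuvant. Oral dosing once daily in PEG300 vehicle from the day of immunization for 21 days, at 0.03, 0.1 or 1.0 mg/kg. Dexamethasone 0.1 mg/kg PO QD as positive control. Paw volume by water displacement plethysmometry, day 7 to day 21.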

[29] = tested on: Rattus norvegicus; assay: Antiarthritic activity in Lewis rat model of Complete Freund's adjuvant-induced arthritis assessed as reduction in paw swelling at 0.1 mg/kg, po qd administered for 21 days after CFA injection and measured weekly three times upto day 21 by water displacement plethysmometry; format: functional; parameters: scale not given: the % may be the effect or the level left; settings: time 21 day; method in brief: as §2
[30] = tested on: Rattus norvegicus; assay: Antiarthritic activity in Lewis rat model of Complete Freund's adjuvant-induced arthritis assessed as inhibition in paw swelling at 0.1 to 1 mg/kg, po qd administered for 21 days after CFA injection and measured weekly three times upto day 21 by water displacement plethysmometry; format: functional, organism-based; settings: dose 0.1-1 mg/kg, time 21.0 day; method in brief: as §2
[31] = tested on: Rattus norvegicus; assay: Antiarthritic activity in Lewis rat model of Complete Freund's adjuvant-induced arthritis assessed as effective dose causing reduction in paw swelling administered orally once daily for 21 days after CFA injection and measured weekly three times upto day 21 by water displacement plethysmometer; format: functional; settings: po, 504 h, time 21 day; method in brief: as §2
[32] = tested on: Rattus norvegicus; assay: Antiarthritic activity in Lewis rat model of Complete Freund's adjuvant-induced arthritis assessed as reduction in paw swelling administered orally once daily for 21 days after CFA injection and measured weekly three times upto day 21 by water displacement plethysmometer; format: functional, organism-based; settings: 504 h; method in brief: as §2

`O=C(O)C1CN(Cc2ccc3c(c2)CCc2c-3noc2-c2onc(-c3ccccc3)c2C(F)(F)F)C1` showed a concentration at 24 h [1] of 13 nM, a Ratio [2] of 4 and an EC50 [3] of 2.5 nM. The Emax [4] was 95%, the Emax [5] was 93% and the EC50 [6] was 0.31 nM. The fraction unbound [7] was 0.004, the fraction unbound [8] was 0.005 and the fraction unbound [9] was 0.005. It also gave an inhibition [10] of 11%, an IC50 [11] of over 40000 nM and an IC50 [12] of over 40000 nM. It also gave a Papp [13] of 28 ×10⁻⁶ cm/s, a Papp [14] of 26 ×10⁻⁶ cm/s and a half-life [15] of over 2 h. For the same compound, the half-life [16] was over 2 h, the Cmax [17] was 410 nM and the Cmax [18] was 90 nM. For the same compound, the AUC [19] was 1.5 µM·h, the AUC [20] was 2.3 µM·h and the half-life [21] was 18 h. The half-life [22] was 23.1 h, the clearance [23] was 2.4 mL/min/kg and the clearance [24] was 1.4 mL/min/kg. The Vd [25] was 2.5 L/kg, the F [26] was 80% and the bioavailability [27] was 80%. For the same compound, the Activity [28] was “inactive”, the Activity [29] was over 50% and the Activity [30] was “Active”. The ED50 [31] was 0.09 mg/kg and the EC50 [32] was 24 nM.
